Results as given in ChEMBL document CHEMBL5107939, “Optimization of brain-penetrant picolinamide derived leucine-rich repeat kinase 2 (LRRK2) inhibitors” (RSC Med Chem, 2021).

Tests used:
[1] = target: T1, Leucine-rich repeat serine/threonine-protein kinase 2 (Homo sapiens, UniProt Q5S007, G2019S); assay: Inhibition of human LRRK2 G2019S mutant expressed in human SH-SY5Y cells assessed as inhibition of tetracycline induced LRRK2 phosphorylation at Ser935 residue incubated for 90 mins by MSD assay; format: cell-based
T1 sequence (Q5S007 whole entry G2019S): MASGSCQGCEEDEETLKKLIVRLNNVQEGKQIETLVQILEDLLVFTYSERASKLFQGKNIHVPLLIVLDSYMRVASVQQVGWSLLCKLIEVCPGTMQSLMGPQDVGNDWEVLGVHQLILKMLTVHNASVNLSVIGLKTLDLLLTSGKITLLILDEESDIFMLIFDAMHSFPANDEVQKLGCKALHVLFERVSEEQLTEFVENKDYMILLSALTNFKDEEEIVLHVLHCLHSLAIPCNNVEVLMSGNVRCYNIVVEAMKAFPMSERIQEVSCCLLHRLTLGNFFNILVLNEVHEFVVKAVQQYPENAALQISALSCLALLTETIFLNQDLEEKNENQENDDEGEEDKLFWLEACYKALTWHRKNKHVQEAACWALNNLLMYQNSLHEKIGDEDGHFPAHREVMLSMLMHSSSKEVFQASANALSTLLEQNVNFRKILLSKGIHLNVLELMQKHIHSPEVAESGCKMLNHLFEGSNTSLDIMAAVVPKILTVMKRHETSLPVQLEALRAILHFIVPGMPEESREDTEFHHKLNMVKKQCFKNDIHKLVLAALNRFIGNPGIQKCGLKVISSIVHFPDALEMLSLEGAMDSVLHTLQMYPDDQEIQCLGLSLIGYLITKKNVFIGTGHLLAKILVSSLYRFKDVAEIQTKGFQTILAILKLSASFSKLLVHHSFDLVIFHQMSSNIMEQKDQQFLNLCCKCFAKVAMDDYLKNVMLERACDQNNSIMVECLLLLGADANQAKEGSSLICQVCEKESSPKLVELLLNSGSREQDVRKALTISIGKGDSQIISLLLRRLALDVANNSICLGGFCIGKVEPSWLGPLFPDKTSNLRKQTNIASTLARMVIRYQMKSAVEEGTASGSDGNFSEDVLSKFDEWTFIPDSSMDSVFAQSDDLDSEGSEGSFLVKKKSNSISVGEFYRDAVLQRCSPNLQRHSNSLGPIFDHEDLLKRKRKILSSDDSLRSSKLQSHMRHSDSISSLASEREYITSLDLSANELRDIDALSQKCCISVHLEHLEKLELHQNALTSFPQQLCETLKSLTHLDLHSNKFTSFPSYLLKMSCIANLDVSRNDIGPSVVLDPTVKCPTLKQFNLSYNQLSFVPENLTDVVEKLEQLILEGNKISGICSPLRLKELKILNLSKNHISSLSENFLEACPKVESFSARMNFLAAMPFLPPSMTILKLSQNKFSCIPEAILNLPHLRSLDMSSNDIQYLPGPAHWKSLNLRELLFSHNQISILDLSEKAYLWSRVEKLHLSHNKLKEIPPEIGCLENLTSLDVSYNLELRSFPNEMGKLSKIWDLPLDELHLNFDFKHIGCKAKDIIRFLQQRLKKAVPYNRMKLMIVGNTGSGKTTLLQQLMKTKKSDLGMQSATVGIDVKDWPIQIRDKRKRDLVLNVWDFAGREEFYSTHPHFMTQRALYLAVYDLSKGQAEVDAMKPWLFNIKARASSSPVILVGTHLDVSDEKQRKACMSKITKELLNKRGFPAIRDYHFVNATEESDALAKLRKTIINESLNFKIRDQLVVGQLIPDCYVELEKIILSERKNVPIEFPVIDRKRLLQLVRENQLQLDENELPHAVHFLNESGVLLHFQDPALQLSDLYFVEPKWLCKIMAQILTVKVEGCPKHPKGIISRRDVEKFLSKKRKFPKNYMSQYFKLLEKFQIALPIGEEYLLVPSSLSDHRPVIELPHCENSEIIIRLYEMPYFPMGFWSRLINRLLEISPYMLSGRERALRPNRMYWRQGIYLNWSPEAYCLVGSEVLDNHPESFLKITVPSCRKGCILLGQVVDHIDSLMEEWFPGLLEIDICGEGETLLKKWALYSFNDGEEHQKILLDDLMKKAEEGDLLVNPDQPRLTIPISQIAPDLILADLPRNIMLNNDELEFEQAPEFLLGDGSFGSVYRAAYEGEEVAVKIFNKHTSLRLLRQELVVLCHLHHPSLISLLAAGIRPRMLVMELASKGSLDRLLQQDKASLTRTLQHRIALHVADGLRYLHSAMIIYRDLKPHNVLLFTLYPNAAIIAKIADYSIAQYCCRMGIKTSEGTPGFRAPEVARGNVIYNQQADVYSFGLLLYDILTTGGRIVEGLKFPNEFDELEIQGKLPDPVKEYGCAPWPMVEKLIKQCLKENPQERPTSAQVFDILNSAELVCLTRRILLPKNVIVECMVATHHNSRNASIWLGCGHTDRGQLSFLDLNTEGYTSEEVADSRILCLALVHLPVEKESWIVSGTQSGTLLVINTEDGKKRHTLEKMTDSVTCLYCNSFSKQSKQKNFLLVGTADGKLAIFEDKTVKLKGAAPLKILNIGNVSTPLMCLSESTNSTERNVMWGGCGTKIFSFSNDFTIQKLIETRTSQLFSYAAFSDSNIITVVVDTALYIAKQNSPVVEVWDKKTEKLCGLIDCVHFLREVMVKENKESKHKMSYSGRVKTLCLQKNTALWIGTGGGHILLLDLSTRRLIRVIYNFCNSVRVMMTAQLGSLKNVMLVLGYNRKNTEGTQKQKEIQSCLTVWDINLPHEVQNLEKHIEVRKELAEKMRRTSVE
Method in brief: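 SH-SY5Y neuroblastoma cells carrying LRRK2 G2019S, grown in DMEM/F-12 with GlutaMax, 10% Tet-free FBS, nonessential amino acids and pen-strep at 37 °C, 5% CO2. Expression induced with Tet (2 µg/ml) 48-72 h before treatment. Compound exposure 90 min. Lysates captured on anti-LRRK2-coated MSD plates, probed for pSer935 or total LRRK2 with Sulfo-Tag read-out. IC50 from standard 4P fit of % inhibition.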

[2] = target: Dual specificity protein kinase CLK2 (Homo sapiens, UniProt P49760); assay: Inhibition of CLK2 (unknown origin) assessed as substrate phosphorylation using coumarin and fluorescein-labeled peptide as substrate incubated for 1 hr by Z'-LYTE kinase assay
Sequence of Dual specificity protein kinase CLK2 (P49760 whole entry): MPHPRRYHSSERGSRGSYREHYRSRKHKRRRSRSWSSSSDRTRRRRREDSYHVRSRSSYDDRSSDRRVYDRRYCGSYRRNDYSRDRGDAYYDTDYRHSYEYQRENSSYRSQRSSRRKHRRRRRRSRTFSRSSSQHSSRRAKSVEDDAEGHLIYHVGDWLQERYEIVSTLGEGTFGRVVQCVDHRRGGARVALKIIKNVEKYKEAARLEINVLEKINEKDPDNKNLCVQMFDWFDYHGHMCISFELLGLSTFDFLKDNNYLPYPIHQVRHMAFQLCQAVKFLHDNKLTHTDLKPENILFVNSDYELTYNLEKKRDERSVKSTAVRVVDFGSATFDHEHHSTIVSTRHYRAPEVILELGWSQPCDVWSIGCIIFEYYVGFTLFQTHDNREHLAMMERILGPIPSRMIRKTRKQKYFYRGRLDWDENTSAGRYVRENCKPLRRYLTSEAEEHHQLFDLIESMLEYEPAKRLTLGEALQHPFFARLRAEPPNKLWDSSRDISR
Method in brief: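 CLK2 Z'-LYTE coupled-enzyme kit format, 10-point titration from DMSO; enzyme, substrate and compound reacted 1 h at ambient temperature; after development solution, read at excitation 400 nm; activity from coumarin 445 nm/fluorescein 520 nm emission ratio.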

[3] = target: T1, Leucine-rich repeat serine/threonine-protein kinase 2; assay: Inhibition of recombinant human GST20 tagged truncated LRRK2 G2019S mutant assessed as substrate phosphorylation preincubated for 15 mins followed by substrate addition and measured after 90 mins using fluorescein-labeled LRRK2tide as substrate in presence of ATP by TR-FRET based Lanthascreen kinase activity assay
Method in brief: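 Enzyme 1.25 nM in 50 mM Tris pH 8.5, 10 mM MgCl2, 0.01% Brij-35, 1 mM EGTA, 2 mM DTT, 0.05 mM orthovanadate. Compound (top 9.99 µM in DMSO, ten-point serial dilution) preincubated 15 min at RT. […] Stopped with EDTA plus 2 nM Tb anti-pERM, 1 h RT. 520/495 nm ratio read. IC50 from 4-parameter logistic fit, mean of several runs.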

[4] = MRT in po dosed CD rat measured after 120 mins by LC-MS/MS analysis; format: ADME, organism-based; conditions: in vivo
[5] = Intrinsic clearance in po dosed CD rat measured after 120 mins by LC-MS/MS analysis; format: ADME, organism-based; conditions: in vivo, 2 h
[6] = Plasma clearance in po dosed CD rat measured after 120 mins by LC-MS/MS analysis; format: ADME, organism-based
Homo sapiens = species: Homo sapiens; assay: Selectivity ratio, ratio of IC50 for inhibition of CLK2 (unknown origin) to IC50 for inhibition of recombinant human GST20 tagged truncated LRRK2 G2019S mutant
[7] = Mutagenicity in Salmonella typhimurium TA98 at 30 to 5000 ug in presence of S9 metabolic activation system for 48 hrs by ames test; format: toxicity, Salmonella enterica subsp. enterica serovar Typhimurium; conditions: dose 30-5000 µg
Method in brief: (§1)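 Plate incorporation Ames test with S9 from phenobarbital/beta-naphthoflavone-induced male Wistar Han rat liver; 30, 100, 300, 1000, 3000, 5000 µg/plate; triplicate minimal glucose agar plates with trace histidine; 48 h at 37 °C; positive if 2-fold revertant increase over vehicle with dose relation.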

[8] = Mutagenicity in Salmonella typhimurium TA100 at 30 to 5000 ug in presence of S9 metabolic activation system for 48 hrs by ames test; format: toxicity, Salmonella enterica subsp. enterica serovar Typhimurium; conditions: dose 30-5000 µg; method in brief: as §1
[9] = Mutagenicity in Salmonella typhimurium TA1535 at 30 to 5000 ug in presence of S9 metabolic activation system for 48 hrs by ames test; format: toxicity, Salmonella enterica subsp. enterica serovar Typhimurium; conditions: in vitro, dose 30-5000 µg; method in brief: as §1
[10] = target: Sodium channel protein type 5 subunit alpha (Homo sapiens, UniProt Q14524); assay: Inhibition of human NaV1.5 expressed in HEK293 by PatchXpress automated patch clamp assay; format: cell-based
Sequence of Sodium channel protein type 5 subunit alpha (Q14524 whole entry): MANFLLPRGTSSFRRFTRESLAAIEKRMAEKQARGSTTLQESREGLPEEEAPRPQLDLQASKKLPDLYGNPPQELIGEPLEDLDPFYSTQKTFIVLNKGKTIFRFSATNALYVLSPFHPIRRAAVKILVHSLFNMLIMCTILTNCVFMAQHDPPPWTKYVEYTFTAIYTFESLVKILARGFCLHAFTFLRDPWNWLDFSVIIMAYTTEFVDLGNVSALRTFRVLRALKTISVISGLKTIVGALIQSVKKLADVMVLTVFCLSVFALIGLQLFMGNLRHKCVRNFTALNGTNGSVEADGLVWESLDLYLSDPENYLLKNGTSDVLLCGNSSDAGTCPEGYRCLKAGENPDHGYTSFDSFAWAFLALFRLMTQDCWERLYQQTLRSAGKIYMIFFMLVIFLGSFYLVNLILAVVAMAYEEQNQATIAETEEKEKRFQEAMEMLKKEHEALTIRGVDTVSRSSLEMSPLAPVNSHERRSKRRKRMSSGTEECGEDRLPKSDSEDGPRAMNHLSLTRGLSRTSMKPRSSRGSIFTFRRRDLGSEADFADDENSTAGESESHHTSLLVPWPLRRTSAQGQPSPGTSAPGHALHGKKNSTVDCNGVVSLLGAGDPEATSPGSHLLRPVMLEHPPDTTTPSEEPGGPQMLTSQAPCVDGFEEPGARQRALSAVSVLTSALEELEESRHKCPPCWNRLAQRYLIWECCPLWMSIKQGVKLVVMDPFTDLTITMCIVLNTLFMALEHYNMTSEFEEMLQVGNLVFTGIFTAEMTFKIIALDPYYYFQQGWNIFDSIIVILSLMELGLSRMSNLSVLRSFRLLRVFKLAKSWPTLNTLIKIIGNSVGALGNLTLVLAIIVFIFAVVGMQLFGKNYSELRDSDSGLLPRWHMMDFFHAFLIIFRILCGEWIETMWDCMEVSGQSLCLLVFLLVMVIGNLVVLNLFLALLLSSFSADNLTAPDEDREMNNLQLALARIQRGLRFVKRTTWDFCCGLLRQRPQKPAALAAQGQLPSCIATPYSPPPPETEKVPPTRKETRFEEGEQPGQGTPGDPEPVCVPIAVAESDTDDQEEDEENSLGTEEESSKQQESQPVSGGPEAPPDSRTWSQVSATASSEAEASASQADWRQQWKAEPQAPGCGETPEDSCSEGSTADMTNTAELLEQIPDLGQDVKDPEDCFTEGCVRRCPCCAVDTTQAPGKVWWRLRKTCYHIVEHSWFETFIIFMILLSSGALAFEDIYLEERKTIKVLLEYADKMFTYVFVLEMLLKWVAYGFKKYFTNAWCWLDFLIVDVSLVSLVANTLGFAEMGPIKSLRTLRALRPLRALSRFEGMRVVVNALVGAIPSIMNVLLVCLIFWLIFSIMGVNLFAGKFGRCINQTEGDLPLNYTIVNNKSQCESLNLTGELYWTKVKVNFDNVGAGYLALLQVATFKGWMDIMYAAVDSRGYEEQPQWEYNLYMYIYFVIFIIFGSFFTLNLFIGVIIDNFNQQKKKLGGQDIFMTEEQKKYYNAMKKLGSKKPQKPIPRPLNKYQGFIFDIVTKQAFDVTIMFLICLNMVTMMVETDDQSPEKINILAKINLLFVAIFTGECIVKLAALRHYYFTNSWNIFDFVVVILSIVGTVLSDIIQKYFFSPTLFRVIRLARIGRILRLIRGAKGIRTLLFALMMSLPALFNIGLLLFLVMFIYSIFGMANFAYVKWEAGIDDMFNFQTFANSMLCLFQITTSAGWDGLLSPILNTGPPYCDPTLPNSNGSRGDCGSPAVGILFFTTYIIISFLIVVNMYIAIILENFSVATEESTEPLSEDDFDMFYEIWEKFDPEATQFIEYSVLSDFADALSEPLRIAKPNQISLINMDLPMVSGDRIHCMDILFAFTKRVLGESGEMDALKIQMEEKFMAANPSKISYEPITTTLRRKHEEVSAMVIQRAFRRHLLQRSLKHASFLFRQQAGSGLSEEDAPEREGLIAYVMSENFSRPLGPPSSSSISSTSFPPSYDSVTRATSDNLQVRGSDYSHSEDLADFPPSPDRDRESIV

[11] = In vivo inhibition of LRRK2 in CD rat assessed as reduction in serine 935 phosphorylated LRRK2 in striatum at 10 mg/kg, po and measured after 2 hrs by MSD immunoassay; format: functional
Method in brief: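 Male CD rats (125-150 g) dosed orally with compound suspended in 10% Tween 80 (5 mL/kg) or vehicle, euthanized by CO2 2 h later; striatum dissected, frozen on dry ice; pSer935 LRRK2 measured by MSD immunoassay as pSer935/total LRRK2 ratio, mean ± S.E.M.; one-way ANOVA with Dunnett's post hoc test.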

[12] = Intrinsic clearance in po dosed Beagle dog and measured upto 24 hrs by LC-MS/MS analysis; format: ADME, organism-based, Canis lupus familiaris; conditions: in vivo
P-gp (rat Mdr1a) [13] = assay: Substrate activity at P-gp (unknown origin) expressed in LLC-PK1 cells transfected with rat Mdr1a assessed as efflux ratio of apparent permeability across basolateral to apical side to apparent permeability across apical to basolateral side at 1 uM incubated for 3 hrs by LC-MSMS analysis; format: ADME, cell-based, Sus scrofa; conditions: pig
[14] = MRT in po dosed Beagle dog and measured upto 24 hrs by LC-MS/MS analysis; format: ADME, organism-based, Canis lupus familiaris; conditions: in vivo
P-gp (rat Mdr1a) [15] = assay: Substrate activity at P-gp (unknown origin) expressed in LLC-PK1 cells transfected with rat Mdr1a assessed as apparent permeability at 1 uM incubated for 3 hrs by LC-MSMS analysis; format: ADME, cell-based, Sus scrofa; conditions: pig
[16] = Plasma clearance in po dosed Beagle dog and measured upto 24 hrs by LC-MS/MS analysis; format: ADME, organism-based, Canis lupus familiaris
[17] = Brain to plasma permeability coefficient, Kp in CD rat plasma assessed as unbound fraction at 3 to 100 mg/kg, po and measured after 2 hrs by LC/MS/MS analysis; format: ADME, organism-based; conditions: in vivo, dose 3-100 mg/kg

C[C@@H]1[C@@H](O)CN1c1cc(NC(=O)c2cccc(-c3cnn(C)c3)n2)c(C(F)(F)F)cn1
IC50 [1]: 2 nM | IC50 [2]: 12 nM | IC50 [3]: 2 nM

CC(C)(O)[C@@H]1CCN(c2cnc(C(F)(F)F)c(NC(=O)c3cccc(-c4cnn(CC5CC5)c4)n3)c2)C1
IC50 [1]: 0.4 nM | IC50 [2]: 23 nM | IC50 [3]: 8.6 nM | MRT [4]: 2.9 h | CL [5]: 78464 mL/min/kg | CL/F [6]: 38 mL/min/kg | Ratio IC50 (Homo sapiens): 3

Cc1nc(N)cc(N2CC[C@@H](C(C)(C)O)C2)n1
Activity [7]: Non-Toxic | Activity [8]: Non-Toxic | Activity [9]: Non-Toxic

Cc1nc(NC(=O)c2cccc(-c3cnn(C)c3)n2)cc(N2CC[C@@H](C(C)(C)O)C2)n1
IC50 [1]: 42 nM | IC50 [2]: 255 nM | IC50 [3]: 4 nM

CC(C)(O)[C@@H]1CCN(c2cnc(C(F)(F)F)c(NC(=O)c3cccc(-c4cnn(CC(F)(F)F)c4)n3)c2)C1
IC50 [1]: 0.7 nM | IC50 [2]: 442 nM | IC50 [3]: 10 nM | MRT [4]: 1.7 h | IC50 [10]: 30000 nM | CL [5]: 2780 mL/min/kg | CL/F [6]: 42 mL/min/kg | Ratio IC50 (Homo sapiens): 42

Cn1cc(-c2cccc(C(=O)Nc3cc(N4CC5(C(C)(C)O)CC4C5)ncc3C(F)(F)F)n2)cn1
IC50 [1]: 2 nM | IC50 [2]: 9.6 nM | IC50 [3]: 9 nM

CC(C)(O)[C@@H]1CCN(c2cnc(C(F)(F)F)c(NC(=O)c3cccc(-c4cnn(C5CCC5)c4)n3)c2)C1
IC50 [1]: 1.3 nM | IC50 [2]: 91 nM | IC50 [3]: 19 nM | MRT [4]: 2.1 h | CL/F [6]: 31.4 mL/min/kg | Ratio IC50 (Homo sapiens): 5

Cn1cc(-c2cccc(C(=O)Nc3cnn(C4CCC4)c3)n2)cn1
IC50 [1]: 905 nM | IC50 [2]: 5960 nM | IC50 [3]: 53 nM | Ratio IC50 (Homo sapiens): 112

C[C@@H]1CN(c2cc(NC(=O)c3cccc(-c4cnn(C)c4)n3)c(C(F)(F)F)cn2)C[C@H](C)O1
IC50 [1]: 1.5 nM | IC50 [2]: 21 nM | IC50 [3]: 4 nM | Ratio IC50 (Homo sapiens): 5

CC(C)(O)[C@@H]1CCN(c2cnc(C(F)(F)F)c(NC(=O)c3cccc(-c4cnn(CC5(C(F)(F)F)CC5)c4)n3)c2)C1
IC50 [1]: 0.3 nM | IC50 [2]: 470 nM | IC50 [3]: 8 nM | MRT [4]: 1.2 h | CL/F [6]: 87 mL/min/kg | Ratio IC50 (Homo sapiens): 59

CCn1cc(-c2cccc(C(=O)Nc3cc(N4CC[C@@H](C(C)(C)O)C4)cnc3C(F)(F)F)n2)cn1
IC50 [1]: 7 nM | IC50 [2]: 30 nM | IC50 [3]: 40 nM

C[C@@H]1CN(c2cc(-c3n[nH]c4ccc(OC5(C)CC5)cc34)ncn2)C[C@H](C)O1 [MLi-2]
inhibition in vivo at 10 mg/kg [11]: 72%

Cn1cc(-c2cccc(C(=O)Nc3cnn(C4CCC4)c3)c2F)cn1
IC50 [1]: 1650 nM | IC50 [2]: 716 nM | IC50 [3]: 70 nM | Ratio IC50 (Homo sapiens): 10

C[C@@H]1[C@H](O)CCN1c1cc(NC(=O)c2cccc(-c3cnn(C)c3)n2)c(C(F)(F)F)cn1
IC50 [1]: 3 nM | IC50 [2]: 86 nM | IC50 [3]: 5 nM

Cn1cc(-c2nc(C(=O)Nc3cnn(C4CCC4)c3)cs2)cn1
IC50 [1]: 271 nM | IC50 [2]: 119 nM | Ratio IC50 (Homo sapiens): 8.5

Cn1cc(-c2cccc(C(=O)Nc3cc(N4CC[C@@H](C(C)(C)O)C4)cnc3C(F)(F)F)n2)cn1
CL [12]: 1029 mL/min/kg | IC50 [1]: 21 nM | IC50 [2]: 62 nM | IC50 [3]: 17 nM | efflux ratio at 3 h, 1 µM (P-gp (rat Mdr1a) [13]): 0.94 | MRT [4]: 4.9 h | CL [5]: 271 mL/min/kg | CL/F [6]: 6.7 mL/min/kg | MRT [14]: 9.4 h | Papp at 3 h, 1 µM (P-gp (rat Mdr1a) [15]): 29 ×10⁻⁶ cm/s | Ratio IC50 (Homo sapiens): 4 | CL/F [16]: 4.8 mL/min/kg | Kp [17]: 0.4

COC1CN(c2cc(NC(=O)c3cccc(-c4cnn(C)c4)n3)c(C(F)(F)F)cn2)C1
IC50 [1]: 2.8 nM | IC50 [2]: 67 nM | IC50 [3]: 28 nM | Ratio IC50 (Homo sapiens): 2.4

CC(C)(O)[C@@H]1CCN(c2cnc(C(F)(F)F)c(N)c2)C1
Activity [7]: Non-Toxic | Activity [8]: Non-Toxic | Activity [9]: Non-Toxic

CC(C)(O)[C@@H]1CCN(c2cc(N)c(C(F)(F)F)cn2)C1
Activity [7]: Toxic | Activity [8]: Toxic | Activity [9]: Toxic

Cn1cc(-c2nccc(C(=O)Nc3cnn(C4CCC4)c3)n2)cn1
IC50 [1]: 953 nM | IC50 [2]: 17200 nM | Ratio IC50 (Homo sapiens): 505

Cn1cc(-c2cccc(C(=O)Nc3cc(N4CC(O)C4)ncc3C(F)(F)F)n2)cn1
IC50 [1]: 7.5 nM | IC50 [2]: 64 nM | IC50 [3]: 4.8 nM | Ratio IC50 (Homo sapiens): 13

Cc1cnc(N2C[C@@H](C)O[C@@H](C)C2)cc1NC(=O)c1cccc(-c2cnn(C)c2)n1
IC50 [1]: 24 nM | IC50 [2]: 124 nM | IC50 [3]: 9 nM | Ratio IC50 (Homo sapiens): 14

C[C@H]1CN(c2cc(NC(=O)c3cccc(-c4cnn(C)c4)n3)c(C(F)(F)F)cn2)CCN1C1COC1
IC50 [2]: 8 nM | IC50 [3]: 1.5 nM | MRT [4]: 2.2 h | CL [5]: 4081 mL/min/kg | CL/F [6]: 2.7 mL/min/kg | Ratio IC50 (Homo sapiens): 5
